Sampled rows, rich in hits. Any-hit rate of the full collection: about 1.9%.
RanGTP-Impb inh – inhibitors of RanGTP-importin-beta interaction, primary screen, biochemical, FRET, CFP-Ran, YFP-importin-beta, homogeneous | cell-free CFP-Ran/YFP-importin-beta FRET ratio | AID 2216 | inhibition, % (concentration not given with the values) | 1.1% of 300,000 active;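 active = more than half of the replicate wells show a fall in the fluorescence ratio signal beyond about 16%, limit read from the data, passing the limit was not always enough; inconclusive = exactly half of the replicate wells pass the set limit; inactive = fewer than half of replicates pass the limit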;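 note: 0% = DMSO wells and 100% = Ran loaded with GDP instead of GTP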
Hck Nef HTS – inhibitors of human Hck kinase activated by Nef | P08631 | Recombinant Hck-YEEI plus Nef, Z-Lyte FRET kinase assay | inhibition, % at 20 µM | 0.68% of 220,000 active;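 active = Hck-Nef kinase inhibition above about 50%, limit read from the data; inactive = inhibition below that limit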;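 note: 0% = DMSO with Hck plus Nef and 100% = Hck alone without Nef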
TbHK1 inh – T. brucei hexokinase 1 inhibition; recombinant TbHK1, G6PDH-coupled NADH A340; inhibition, % at 10 µM; 0.11% of 220,000 active;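 active = inhibition of 50% or more in the single-dose primary screen; inactive = inhibition below 50%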
Runt-CBFb FRET – Runt domain-CBFb interaction inhibition; AID 1496; Cerulean-Runt/Venus-CBFb FRET ratio 530/480, 1 h; inhibition, % at 20 µM; 0.46% of 220,000 active;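 active = inhibition over about 50% at 20 µM in the single-dose screen, limit read from the data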;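 note: 0% = DMSO wells and 100% = excess unlabeled CBFb competitor control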
Target sequence (Q01196 whole entry, looked up, the tested form may be a part): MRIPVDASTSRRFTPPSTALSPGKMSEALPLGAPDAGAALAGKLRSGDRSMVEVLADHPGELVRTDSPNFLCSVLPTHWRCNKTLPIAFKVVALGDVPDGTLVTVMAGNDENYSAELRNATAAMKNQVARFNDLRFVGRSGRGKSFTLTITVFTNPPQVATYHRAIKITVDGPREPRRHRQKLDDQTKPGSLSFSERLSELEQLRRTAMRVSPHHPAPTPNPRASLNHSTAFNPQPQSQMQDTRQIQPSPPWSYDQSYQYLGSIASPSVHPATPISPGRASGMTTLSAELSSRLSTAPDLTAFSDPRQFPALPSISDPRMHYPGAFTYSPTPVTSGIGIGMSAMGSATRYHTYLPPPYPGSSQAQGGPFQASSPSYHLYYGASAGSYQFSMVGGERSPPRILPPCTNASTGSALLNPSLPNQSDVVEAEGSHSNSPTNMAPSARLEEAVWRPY
Target sequence (Q13951 whole entry, looked up, the tested form may be a part): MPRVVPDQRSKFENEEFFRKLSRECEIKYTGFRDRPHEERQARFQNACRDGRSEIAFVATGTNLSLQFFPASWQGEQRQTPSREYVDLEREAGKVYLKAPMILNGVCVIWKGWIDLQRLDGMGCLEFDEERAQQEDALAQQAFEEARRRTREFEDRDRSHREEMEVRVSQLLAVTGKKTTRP
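Reagent – Venus-CBFb binding partner, 100 nM · Assay system – Cerulean-tagged RUNX1 Runt domain (FRET donor) fusion protein · Input – 100 nM per protein · Incubation – two 1 h room-temperature incubations shielded from light · Measured by – FRET fluorescence · Medium – Tris buffer pH 7.5 with salts and BSA · Benchmarks – unlabeled CBFb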
Runt-SMMHC FRET – blocks binding of human RUNX1 Runt domain to CBFb-SMMHC | Q01196+Q13951 | Cerulean-Runt/Venus-CBFb-SMMHC FRET ratio 530/480, 1 h | inhibition, % at 20 µM | 0.74% of 220,000 active;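 active = mean inhibition across duplicate retests at 20 µM reaching about 50%, limit read from the data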;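 note: 0% = DMSO wells and 100% = wells with excess untagged CBFb-SMMHC; inhibitors lower the FRET ratio by blocking Runt binding to CBFb-SMMHC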
Hck-Nef confirm – confirmation of Hck-Nef kinase inhibitors; shares compounds with Hck Nef HTS; Recombinant Hck-YEEI:Nef, Z-Lyte FRET kinase assay; calls only at 10 µM; 28% of 1,300 active; AID 463188;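 active = average inhibition of at least 50%, with Z-scores no higher than 3 in both the phospho-tyrosine peptide and fluorescence counterscreens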
Starred values were filed as active, the others as inactive; i = inactive; u = inconclusive; x = not tested or not shown; + = active, no number.

SMILES	RanGTP-Impb inh	Hck Nef HTS	TbHK1 inh	Runt-CBFb FRET	Runt-SMMHC FRET	Hck-Nef confirm
COC(=O)Cc1[nH]n(-c2nc3ccccc3s2)c(=O)c1C(C)=Nc1ccc(Cl)cc1	2.4	63.7*	-38.1	2.1	-10.9	i
Cc1ccc(-n2c(O)c(C=Nc3ccccc3-c3n[nH]c(=S)[nH]c3=O)c3ccccc3c2=O)c(C)c1	3.6	73.1*	-1.5	1.6	3.2	+
Oc1c(CN2CCOCC2)cc(-c2ccccc2)cc1CN1CCOCC1	-6.6	1.6	2.1	-1.8	0.4	x
O=C(/C=C/c1cccs1)NC1CC1	21.1*	14.5	-12.4	0.1	-3.6	x
Cc1cc(=O)oc2cc(OC(=O)c3ccco3)ccc12	2.7	126.5*	-16.4	12.4	20.5	i
Cc1cc(C)cc(-n2c(N)c(C(=O)Nc3c(C)n(C)n(-c4ccccc4)c3=O)c3nc4ccccc4nc32)c1	-6.2	53.9*	-14.3	-9.4	-79.7	x
CN(c1ccccc1)S(=O)(=O)c1nnc(NC(=O)c2ccco2)s1	4.1	x	x	x	x	x
Cc1nc(N2CCCCC2)c2sc(=S)n(C)c2n1	-0.6	20.6	-8.2	-0.1	0.8	x
Brc1ccc(Nc2ncnc3[nH]ncc23)cc1	4.3	51.1*	-7.8	-2.4	-0.5	i
CC(C)(C)NC(=O)c1ccccc1NC(=O)C1CC(=O)N(C2CCCCC2)C1 (centres undefined)	-0.2	x	x	x	x	x
CC(C)(C)c1ccc(C(=O)NNc2cc(N3CCCCC3)nc(N3CCCCC3)n2)cc1	5.0	1.5	-5.6	-9.6	-4.2	x
COc1cc(SC)ccc1C(=O)Nc1ccc2ncccc2c1	-2.3	x	x	x	x	x
Clc1ccc(CCNc2ncnc3nc[nH]c23)cc1	x	28.5	0.9	2.2	1.4	x
O=C(NNC(=O)c1cc([N+](=O)[O-])ccc1Cl)c1cccs1	1.5	-1.2	-4.0	0.7	3.6	x
Cn1c(O)c(N=NC(=O)c2ccccc2O)c2ccccc21	-1.9	16.8	-28.2	-2.8	0.1	x
Fc1ccc(N2N=C(c3cccs3)CC2c2ccccc2)cc1 (centres undefined)	2.0	56.4*	-5.9	58.8*	90.6*	i
Cc1ccc(NC(=O)CSc2ncc(S(=O)(=O)c3ccccc3)c(=O)[nH]2)cc1C	1.2	1.9	2.7	2.1	-5.1	x
CCC(C(=O)Nc1ccc(S(=O)(=O)N2CCN(C)CC2)cc1)c1ccccc1 (centres undefined)	2.9	x	x	x	x	x
Cc1cc(OC(C)C(=O)N2CCN(c3ccc(F)cc3)CC2)c2c(C)cc(=O)oc2c1 (centres undefined)	-2.9	x	x	x	x	x
CCC(C)NC(=O)NCc1ccccc1F (centres undefined)	6.8	-9.4	-3.4	-0.2	-0.3	x
CN1CCc2c(sc(NC(=O)c3cc4cc([N+](=O)[O-])ccc4s3)c2C(N)=O)C1	3.6	21.3	-16.8	5.0	17.2	x
COCCNC(=O)c1cc(-c2ccc(-c3ccccc3)cc2)nc2ccccc12	-9.4	x	x	x	x	x
CN(C)S(=O)(=O)c1ccc(-n2cccc2)cc1	0.1	30.2	-6.5	-0.9	-3.8	x
O=C(O)c1cc(-c2ccc(/C=C3/SC(=S)N(Cc4ccccc4)C3=O)o2)ccc1Cl	x	140.9*	29.3	19.3	3.9	+
CN(C)Cc1ccccc1COc1ccccc1	4.9	3.8	4.6	1.1	4.8	x
SMILES	RanGTP-Impb inh	Hck Nef HTS	TbHK1 inh	Runt-CBFb FRET	Runt-SMMHC FRET	Hck-Nef confirm
O=C(Nc1cccc(S(=O)(=O)NC2=NCCC2)c1)c1cc(-c2ccco2)nc2ccccc12	-6.1	86.5*	11.7	9.1	-6.7	+
Cc1cccn2c(=O)c3cc(C(=O)NCc4ccco4)c(=N)n(CCOCCO)c3nc12	154.7*	74.7*	-6.5	x	x	i
COC(=O)c1ccccc1NC(=O)c1ccc2c(c1)C(=O)N(Cc1ccco1)C2=O	u	58.5*	-5.9	x	x	i
Cc1ccc(O)c(C(=O)c2cnn(C(=O)Cc3csc(C)n3)c2)c1	x	74.3*	-1.9	-1.8	3.2	+
Cn1nccc1C(=O)Nc1sc2c(c1C(N)=O)CCCC2	-0.9	67.9*	-13.5	1.6	-1.4	i
O=C(NCCc1ccccc1F)c1ccc2c(c1)OCCO2	-1.2	x	x	x	x	x
CCCc1cc(=O)oc2c(CN3CCOCC3)c(O)ccc12	5.0	65.2*	-24.4	x	90.4*	x

Assay outcomes as filed in PubChem.
